Source: ChEMBL document CHEMBL1250470, “Synthesis and CYP24A1 inhibitory activity of (E)-2-(2-substituted benzylidene)- and 2-(2-substituted benzyl)-6-methoxy-tetralones” (Eur J Med Chem, 2010)

Tests used:
Type in all cases: cell-based, CHO
[1] = biological target: 1,25-dihydroxyvitamin D(3) 24-hydroxylase, mitochondrial (Homo sapiens, UniProt Q07973, L148F); assay: Inhibition of CYP24A1 L148F mutant expressed in […]
In short: (§1)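 V79-4 Chinese hamster lung fibroblasts stably expressing wild-type or mutant (L148F, M416T) CYP24A1 were grown in DMEM with FCS, antibiotics and hygromycin at 5% CO₂, then subcultured into 6-well plates for 24 h. Incubation was for 6 h in 1% BSA DMEM with 100,000 CPM/well [1β-³H]1α,25-(OH)₂D₃ and DPPD antioxidant. Inhibitors, from ethanol stocks, were tested at 10⁻⁴–10⁻⁷ M. Methanol stopped the reaction, followed by scintillation counting.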

[2] = biological target: T1, 1,25-dihydroxyvitamin D(3) 24-hydroxylase, mitochondrial (Homo sapiens, UniProt Q07973); assay: Inhibition of CYP24A1 expressed in […]
T1 sequence (Q07973 whole entry): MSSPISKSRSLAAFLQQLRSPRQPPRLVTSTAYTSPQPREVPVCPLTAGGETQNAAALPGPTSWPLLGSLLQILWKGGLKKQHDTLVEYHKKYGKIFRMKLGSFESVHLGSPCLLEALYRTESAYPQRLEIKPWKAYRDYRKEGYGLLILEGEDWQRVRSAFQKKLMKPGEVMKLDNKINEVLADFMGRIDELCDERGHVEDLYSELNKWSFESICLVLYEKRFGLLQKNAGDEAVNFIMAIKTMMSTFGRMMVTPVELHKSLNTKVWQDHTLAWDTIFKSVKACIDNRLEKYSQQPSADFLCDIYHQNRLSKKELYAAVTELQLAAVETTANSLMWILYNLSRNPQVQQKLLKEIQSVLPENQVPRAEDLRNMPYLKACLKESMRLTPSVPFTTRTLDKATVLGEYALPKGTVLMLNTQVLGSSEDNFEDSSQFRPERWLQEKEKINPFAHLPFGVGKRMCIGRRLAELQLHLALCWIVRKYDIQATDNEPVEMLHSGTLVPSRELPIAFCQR

[3] = biological target: 1,25-dihydroxyvitamin D(3) 24-hydroxylase, mitochondrial (Homo sapiens, UniProt Q07973, M416T); assay: Inhibition of CYP24A1 M416T mutant expressed in […]; in short: as §1
Chain of 1,25-dihydroxyvitamin D(3) 24-hydroxylase, mitochondrial (Homo sapiens, UniProt Q07973, M416T) (Q07973 36-514 M416T limits assumed): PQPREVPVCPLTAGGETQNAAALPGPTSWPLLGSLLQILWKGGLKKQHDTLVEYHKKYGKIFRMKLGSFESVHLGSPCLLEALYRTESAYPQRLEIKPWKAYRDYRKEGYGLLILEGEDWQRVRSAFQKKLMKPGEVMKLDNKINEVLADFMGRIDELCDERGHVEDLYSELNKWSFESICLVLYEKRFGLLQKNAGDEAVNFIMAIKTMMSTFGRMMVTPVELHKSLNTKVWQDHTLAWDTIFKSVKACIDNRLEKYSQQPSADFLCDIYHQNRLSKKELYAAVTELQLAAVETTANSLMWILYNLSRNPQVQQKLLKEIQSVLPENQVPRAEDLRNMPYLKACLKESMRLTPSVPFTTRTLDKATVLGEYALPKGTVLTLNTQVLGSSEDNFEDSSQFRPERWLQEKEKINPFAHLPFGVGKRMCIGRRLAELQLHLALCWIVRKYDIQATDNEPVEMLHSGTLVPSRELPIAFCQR

[4] = biological target: T2, Sterol 26-hydroxylase, mitochondrial (Homo sapiens, UniProt Q02318); assay: Inhibition of CYP27A1 expressed in […]
T2 sequence (Q02318 whole entry): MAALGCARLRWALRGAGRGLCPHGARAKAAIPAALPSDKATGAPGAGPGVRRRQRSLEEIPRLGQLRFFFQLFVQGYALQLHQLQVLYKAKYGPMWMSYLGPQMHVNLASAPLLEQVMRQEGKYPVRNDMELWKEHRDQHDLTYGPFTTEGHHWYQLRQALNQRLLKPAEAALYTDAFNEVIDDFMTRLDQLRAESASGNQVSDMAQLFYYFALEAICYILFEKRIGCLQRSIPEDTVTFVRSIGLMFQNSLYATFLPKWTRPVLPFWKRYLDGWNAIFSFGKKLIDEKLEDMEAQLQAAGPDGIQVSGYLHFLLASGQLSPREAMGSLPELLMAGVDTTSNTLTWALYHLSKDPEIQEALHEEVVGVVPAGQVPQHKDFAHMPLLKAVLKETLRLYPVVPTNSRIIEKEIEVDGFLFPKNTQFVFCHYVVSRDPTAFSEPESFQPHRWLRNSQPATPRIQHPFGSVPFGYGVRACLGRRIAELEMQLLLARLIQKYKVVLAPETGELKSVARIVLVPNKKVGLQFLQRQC
In short: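 V79-4 fibroblasts stably expressing wild-type CYP27A1 were cultured in supplemented DMEM and plated in 6-well plates 24 h before use. They were incubated for 24 h in 1% BSA DMEM with 1α-OH-D₃ substrate plus DPPD, with inhibitors at four concentrations (10⁻⁴–10⁻⁷ M). No-inhibitor, dead-cell and no-cell controls were included. Methanol stopped the reaction, then Bligh-Dyer extraction and silica HPLC with photodiode-array detection quantified the metabolite.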

Chain of 1,25-dihydroxyvitamin D(3) 24-hydroxylase, mitochondrial (Homo sapiens, UniProt Q07973, L148F) (Q07973 36-514 L148F limits assumed): as the sequence (Q07973 36-514 M416T limits assumed) above, with L113F, T381M counted along it

Row | inhibition (INH) [1] | IC50 [2] | inhibition (INH) [3] | IC50 [4] | SMILES
1 | Active | 25.6 µM | Active |  | COc1ccc2c(c1)CCC(Cc1ccccc1CCc1ccccc1)C2=O (stereo not given)
2 |  | 1.92 µM |  | 8.23 µM | CCc1ccccc1CC1CCc2cc(OC)ccc2C1=O (stereo not given)
3 |  | 5.08 µM |  | 5.69 µM | COc1ccc2c(c1)CC/C(=C\c1ccccc1/C=C/c1ccccc1)C2=O
4 |  | 11.2 µM |  |  | COc1ccc2c(c1)CC/C(=C\c1ccccc1C(F)(F)F)C2=O
5 |  | 480 µM |  |  | COc1ccc2c(c1)CC/C(=C\c1ccccc1C)C2=O
6 |  | 10.8 µM |  |  | CCc1ccccc1/C=C1\CCc2cc(OC)ccc2C1=O
7 |  | 128 µM |  |  | COc1ccc2c(c1)CCC(Cc1ccccc1-c1ccccc1)C2=O (stereo not given)
8 |  | 127 µM |  |  | COc1ccc2c(c1)CCC(Cc1ccccc1C)C2=O (stereo not given)
9 |  | 343 µM |  |  | COc1ccc2c(c1)CCC(Cc1ccccc1/C=C/c1ccccc1)C2=O (stereo not given)
10 |  | 111 µM |  |  | COc1ccc2c(c1)CC/C(=C\c1ccccc1-c1ccccc1)C2=O
11 |  | 122 µM |  | 4.33 µM | COc1ccc2c(c1)CC/C(=C\c1ccccc1Br)C2=O
12 |  | 2.08 µM |  | 5.34 µM | COc1ccc2c(c1)CCC(Cc1ccccc1C(F)(F)F)C2=O (stereo not given)
13 |  | 16.3 µM |  | 0.059 µM | COc1ccc2c(c1)CCC(Cc1ccccc1Br)C2=O (stereo not given)
